Reference: ChEMBL document CHEMBL1154878, “Discovery of benzhydrylpiperazine derivatives as CB1 receptor inverse agonists via privileged structure-based approach” (Eur J Med Chem, 2010)
The source made the active and inactive calls. No cut-off for these calls is given here.

Experiments:
[1] = target: T1, Cannabinoid receptor 1 (Homo sapiens, UniProt P21554); experiment: biochemical; format: cell-based, CHO
[2] = target: Cannabinoid receptor 2 (Homo sapiens, UniProt P34972); experiment: Displacement of [3H]CP-55940 from human recombinant cannabinoid CB2 receptor expressed in CHO cells after 3 hrs by liquid scintillation counting; format: cell-based
[3] = target: T1, Cannabinoid receptor 1; format: functional, cell-based, CHO
[4] = test system: Rattus norvegicus; experiment: Antiobesity activity in diet-induced obese Sprague-Dawley rat assessed as reduction in final body weight gain at 10 mg/kg, po SID after 12 days; format: functional, organism-based; parameters: dose 10 mg/kg
How it was run: (§1)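 Male DIO rats (HFD from weaning, 60% kcal fat; used at 12-16 weeks, conditioned to water gavage 5 days), individually caged, n = 11-12/group. Oral gavage 10 mg/kg daily for 12 days, 1 h before dark cycle, in 0.5% carboxymethyl cellulose/water (2 mL/kg) vs vehicle. Food intake and body weight recorded daily; Student's t-test.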

[5] = test system: Rattus norvegicus; experiment: Antiobesity activity in diet-induced obese Sprague-Dawley rat assessed as body weight progression at 10 mg/kg, po SID up to 12 days; format: functional, organism-based; parameters: dose 10 mg/kg
How it was run: as §1

[6] = test system: Rattus norvegicus; experiment: Antiobesity activity in diet-induced obese Sprague-Dawley rat assessed as reduction in food intake at 10 mg/kg, po after 18 hrs; format: functional; parameters: scale not given: the % may be the effect or the level left
How it was run: (§2)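 Male DIO Sprague-Dawley rats (HFD from weaning), randomized n = 14/group, individually caged. Single oral dose 10 mg/kg in 0.5% carboxymethyl cellulose (2 mL/kg) 1 h before dark onset. Preweighed pelleted food reweighed at 3 h and overnight (18 h) postdose for cumulative intake vs vehicle.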

[7] = target: T1, Cannabinoid receptor 1; experiment: Inverse agonist activity at human cannabinoid CB1 receptor expressed in CHO cells assessed as inhibition of forskolin-stimulated cAMP accumulation after 60 mins; format: functional, cell-based
[8] = Plasma half life in Sprague-Dawley rat at 10 mg/kg, po; format: ADME, organism-based; parameters: dose 10 mg/kg, route oral
How it was run: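 Male Sprague–Dawley rats fasted overnight, single oral dose 10 mg/kg. Blood collected at various time points into lithium heparin, plasma stored at -20 °C, extracted by protein precipitation and quantified by LC/MS/MS; n = 5 rats/group.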

[9] = test system: Rattus norvegicus; experiment: Antiobesity activity in diet-induced obese Sprague-Dawley rat assessed as reduction in food intake at 10 mg/kg, po after 3 hrs; format: functional; parameters: scale not given: the % may be the effect or the level left
How it was run: as §2

Cannabinoid receptor 2, sequence (P34972 whole entry): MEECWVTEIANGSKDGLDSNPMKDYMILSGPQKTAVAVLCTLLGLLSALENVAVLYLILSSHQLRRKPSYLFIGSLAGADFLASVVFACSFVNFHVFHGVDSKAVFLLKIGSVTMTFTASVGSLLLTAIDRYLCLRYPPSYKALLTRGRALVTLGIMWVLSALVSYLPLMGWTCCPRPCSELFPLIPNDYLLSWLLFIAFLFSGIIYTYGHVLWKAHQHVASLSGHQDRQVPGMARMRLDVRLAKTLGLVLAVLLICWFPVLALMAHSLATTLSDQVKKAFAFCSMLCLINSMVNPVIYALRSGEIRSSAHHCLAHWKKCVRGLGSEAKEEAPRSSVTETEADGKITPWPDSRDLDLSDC
T1 sequence (P21554 whole entry): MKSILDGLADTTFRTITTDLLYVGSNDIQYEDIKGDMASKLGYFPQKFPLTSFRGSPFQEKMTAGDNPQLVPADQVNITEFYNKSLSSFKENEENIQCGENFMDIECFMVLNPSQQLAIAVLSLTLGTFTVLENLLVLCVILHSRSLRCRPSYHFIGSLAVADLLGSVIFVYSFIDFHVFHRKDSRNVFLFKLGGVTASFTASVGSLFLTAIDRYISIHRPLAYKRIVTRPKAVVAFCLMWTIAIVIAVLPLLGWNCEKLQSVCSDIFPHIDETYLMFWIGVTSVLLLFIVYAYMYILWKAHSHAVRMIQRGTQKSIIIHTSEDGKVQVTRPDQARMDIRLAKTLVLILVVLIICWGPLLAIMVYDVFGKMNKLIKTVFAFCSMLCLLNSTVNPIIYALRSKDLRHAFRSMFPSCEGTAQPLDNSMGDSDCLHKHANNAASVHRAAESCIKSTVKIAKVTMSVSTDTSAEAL

SMILES	Ki [1]	Ki [2]	IC50 [3]	other results
O=C(NC1CCCCC1)N1CCN(C(c2ccccc2)c2cc(Cl)ccc2Cl)CC1 (centres undefined)	0.0059 µM	0.899 µM	0.043 µM	
O=C(N1CCOCC1)N1CCN(C(c2ccccc2)c2ccc(Cl)cc2Cl)CC1 (centres undefined)	0.111 µM	0.618 µM	> 10 µM	
Cc1ccc(C(c2ccc(Cl)cc2Cl)N2CCN(C(=O)NC3CCCCC3)CC2)cc1 (centres undefined)	0.00015 µM	0.329 µM	0.0027 µM	Activity [4]: Active; Activity [5]: Active; Activity [6]: 22%; EC50 [7]: 0.00087 µM; half-life [8]: 2.4 h; Activity [9]: 39%
O=C(NC1CCCCC1)N1CCN(C(c2ccc(C(F)(F)F)cc2)c2ccc(Cl)cc2Cl)CC1 (centres undefined)	0.0012 µM	0.274 µM	0.057 µM	
O=C(C1CCCCC1)N1CCN(C(c2ccccc2)c2ccc(Cl)cc2Cl)CC1 (centres undefined)	0.0058 µM	2.93 µM	0.0093 µM	
O=C(NN1CCCCC1)N1CCN(C(c2ccccc2)c2ccc(Cl)cc2Cl)CC1 (centres undefined)	0.0012 µM	1.04 µM	0.0047 µM	
O=C(N1CCCCC1)N1CCN(C(c2ccccc2)c2ccc(Cl)cc2Cl)CC1 (centres undefined)	0.056 µM	0.987 µM	> 10 µM	
O=C(NC1CCCCC1)N1CCN(C(c2ccccc2)c2ccccc2)CC1	0.052 µM	2.41 µM		
O=C(NC1CCCCC1)N1CCN(C(c2ccccc2)c2ccc(F)cc2Cl)CC1 (centres undefined)	0.0081 µM	1.3 µM	0.068 µM	
CCCCNC(=O)N1CCN(C(c2ccccc2)c2ccccc2)CC1	0.239 µM	2.83 µM		
O=C(NC1CCCCC1)N1CCN(C(c2ccccc2)c2ccc(Cl)cc2F)CC1 (centres undefined)	0.0031 µM	0.526 µM	0.124 µM	
O=C(C1CCCC1)N1CCN(C(c2ccccc2)c2ccc(Cl)cc2Cl)CC1 (centres undefined)	0.732 µM	4.88 µM	0.403 µM	
CCCCNC(=O)N1CCN(C(c2ccccc2)c2ccc(Cl)cc2Cl)CC1 (centres undefined)		0.918 µM		
O=C(NC1CCCCC1)N1CCN(C(c2ccccc2)c2ccc(Br)cc2F)CC1 (centres undefined)	0.0018 µM	0.322 µM	0.087 µM	
O=C(NC1CCCCC1)N1CCN(C(c2ccc(Cl)cc2)c2ccc(Cl)cc2Cl)CC1 (centres undefined)	0.00023 µM	0.026 µM	0.019 µM	
S=C(NC1CCCCC1)N1CCN(C(c2ccccc2)c2ccc(Cl)cc2Cl)CC1 (centres undefined)	0.0002 µM	0.673 µM	0.018 µM	
O=C(NC1CCCCC1)N1CCN(C(c2ccc(Oc3ccccc3)cc2)c2ccc(Cl)cc2Cl)CC1 (centres undefined)	0.0011 µM	0.052 µM	0.034 µM	
O=C(NC1CCCCC1)N1CCN(C(c2cccc(Cl)c2)c2ccc(Cl)cc2Cl)CC1 (centres undefined)	0.0023 µM	0.407 µM	0.161 µM	
O=C(NC1CCCCC1)N1CCN(C(c2ccccc2)c2c(Cl)cccc2Cl)CC1 (centres undefined)	0.0022 µM	0.831 µM	0.055 µM	
O=C(C1CCCCC1)N1CCN(C(c2ccccc2)c2ccccc2)CC1	0.164 µM	3.05 µM		
COc1ccc(C(c2ccc(Cl)cc2Cl)N2CCN(C(=O)NC3CCCCC3)CC2)cc1 (centres undefined)	0.0026 µM	0.29 µM	0.082 µM	
Cc1ccc(C(c2ccc(Cl)cc2Cl)N2CCN(C(=O)NN3CCCCC3)CC2)cc1 (centres undefined)	0.003 µM	0.317 µM	0.015 µM	
S=C(NC1CCCCC1)N1CCN(C(c2ccccc2)c2ccccc2)CC1	0.106 µM	1.87 µM		
O=C(NC1CCCCC1)N1CCN(C(c2ccc(F)cc2)c2ccc(Cl)cc2Cl)CC1 (centres undefined)	0.0025 µM	0.159 µM	0.0081 µM	
O=C(N1CCN(C(c2ccccc2)c2ccc(Cl)cc2Cl)CC1)C12CC3CC(CC(C3)C1)C2 (centres undefined)	0.0059 µM	0.025 µM	0.288 µM	
O=C(NC1CCCCC1)N1CCN(C(c2ccccc2)c2ccc(Cl)c(Cl)c2)CC1 (centres undefined)	0.06 µM	0.356 µM	0.462 µM	
O=C(NC1CCCCC1)N1CCN(C(c2ccccc2)c2ccc(Cl)cc2Cl)CC1 (centres undefined)	0.0016 µM	0.432 µM	0.0092 µM	
O=C(C1CCC1)N1CCN(C(c2ccccc2)c2ccc(Cl)cc2Cl)CC1 (centres undefined)	0.291 µM	2.12 µM	> 10 µM	
